Test results reported in PMC3919449 (Chemistry & biology, 2013).

Columns and labels:
[1] = tested on: Kelly, LAN-1, BE(2)-C, and SH-SY5Y; assay: ATP-based viability; settings: four neuroblastoma cell lines, five days of treatment
How it was run: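 Kelly, LAN-1, BE(2)-C and SH-SY5Y grown in DMEM with 10% FBS and 1% penicillin-streptomycin with glutamine, identity confirmed by STR profiling. Cells exposed to test compound over a 9-point concentration range for five days; viability read by ATP luminescence (CellTiter Glo) per manufacturer's instructions.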

[2] = tested on: SH-SY5Y; assay: GE-HTS neuroblastoma differentiation signature in SH-SY5Y; type: cell-based; settings: second cell line
[3] = tested on: HDACs 4-9; assay: HDAC activity assay, other HDACs; type: biochemical; settings: HDACs 4-9, same concentration range
How it was run: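 Recombinant full-length HDAC preincubated 3 h with test compound, then fluorogenic substrate at Km: MAZ1600 for HDAC6 (9 μM); MAZ1675 for HDAC4 (10 μM), 5 (40 μM), 7 (22 μM), 8 (282 μM), 9 (26 μM). Trypsin-coupled AMC release read every 5 min; linear-range rate normalized to DMSO (<0.5%); IC50 by unconstrained logistic regression.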

[4] = tested on: BE(2)-C cells; assay: GE-HTS neuroblastoma differentiation signature in BE; type: cell-based; settings: for induction of the differentiation signature (differentiation score): two days of treatment
How it was run: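 In BE(2)-C cells with 2 nM cisRA as differentiation enhancer, test compound applied at eight concentrations in duplicate for 2 days. Controls were 1 μM cisRA (positive) and DMSO (negative), plus a cisRA dose-response plate per run. GE-HTS gave the differentiation score. AUC: cubic natural spline at 50 points over log dose, trapezoid areas against the mean DMSO score, divided by log-concentration range.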

[5] = tested on: Kelly, LAN-1, BE(2)-C, and SH-SY5Y; assay: GE-HTS differentiation signature in four neuroblastoma cell lines; type: cell-based; settings: two day and five day time points
How it was run: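 Cells grown in DMEM with 10% FBS and 1% penicillin-streptomycin with glutamine, then exposed to the test compound over a concentration range for 2 or 5 days. Read-out is GE-HTS: ligation-mediated amplification with fluorescent bead detection of 59 signature genes. Differentiation score is the signature-gene expression divided by mean control-gene expression, summed with weights/signs from cisRA vs DMSO controls. Four replicates; one-way ANOVA with Bonferroni versus DMSO.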

[6] = tested on: BE(2)-C cells; assay: NF-M immunofluorescence, morphologic changes; type: cell-based; settings: NF-M labeling
How it was run: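 BE(2)-C cells treated in duplicate with DMSO vehicle or the test compound for 72 h. Cells washed, fixed in 4% formaldehyde and permeabilized with 0.2% Triton X-100. Stained with monoclonal anti-NF-M and an Alexa Fluor 568 secondary. Mounted in antifade with DAPI counterstain; neurite projections examined.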

[7] = tested on: histone H3 acetylation in BE(2)-C cells; assay: Immunoblot for acetylated histone H3; type: cell-based; settings: six hours of treatment
How it was run: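 BE(2)-C cells exposed to the test compound or DMSO for six hours; nuclear extracts then immunoblotted for acetylated histone H3.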

Structure (SMILES)	induction of the differentiation signature (differentiation score) [4]	also measured
C[C@H](CO)N1C[C@H](C)[C@H](CN(C)Cc2ccc(C(=O)Nc3ccccc3N)cc2)Oc2ccc(N(C)C)cc2CC1=O [BRD8430]	significantly inducing the signature at all eight concentrations tested	viability [1]: reduced the viability; induction of the differentiation signature [2]: confirmed to induce the differentiation signature; IC50 for inhibition of the other HDACs [3]: not able to determine IC50 values; AUC of the differentiation score across eight concentrations ([4]; two days, eight concentrations): highest AUC value of the 32 compounds evaluated; induction of the differentiation signature [5]: induce the differentiation signature in a concentration-dependent manner; morphologic changes consistent with differentiation [6]: induced morphologic changes, including neurite outgrowth; histone H3 acetylation [7]: increased histone H3 acetylation in a concentration-dependent manner
CC1=C(/C=C/C(C)=C/C=C/C(C)=C/C(=O)O)C(C)(C)CCC1 [ATRA, all-trans retinoic acid]	induce the differentiation signature in a dose-dependent manner	
O=C(CCCCCCC(=O)Nc1ccccc1)NO [Vorinostat, vorinostat]	significantly induced differentiation at multiple concentrations	
CC(=O)Nc1ccc(C(=O)Nc2ccccc2N)cc1 [CI-994]	significantly induced differentiation at multiple concentrations	
Nc1ccccc1NC(=O)c1ccc(CNC(=O)OCc2cccnc2)cc1 [MS-275]	significantly induced differentiation at multiple concentrations	
C[C@H](CO)N1C[C@H](C)[C@H](CN(C)Cc2ccc(C(=O)Nc3ccccc3N)cc2)Oc2ccc(N(C)C)cc2C1=O [BRD6819]	induced the differentiation signature in a manner similar to BRD8430	induction of the differentiation signature [2]: confirmed to induce the differentiation signature
C[C@H](CO)N1C[C@H](C)[C@H](CN(C)Cc2ccc(C(=O)Nc3ccccc3N)cc2)Oc2c(cccc2N(C)C)C1=O [BRD6332]	greatly dampened differentiation activity	
CC1=C(/C=C/C(C)=C/C=C/C(C)=C\C(=O)O)C(C)(C)CCC1 [cisRA, 13-cis retinoic acid]	induce the differentiation signature in a dose-dependent manner	
